From PubChem
Sampled rows, rich in hits. Any-hit rate of the full collection: about 3.4%.
LANA-H2A inh: blocks KSHV LANA binding to histone H2A/H2B. Q9QR71. inhibition, % (no concentration beside the values). 0.6% of 320,000 active. cell-free LANA-H2A/H2B peptide, fluorescence polarization. AID 2629; in the data active = inhibition mostly above about 10%, no sharp cut-off; inactive = mostly below about 6.7%
TRPML3 ag: activates the human TRPML3 channel | activation, % at 3 µM | 0.29% of 220,000 active | HEK293 TRPML3-YFP, Fluo-8 calcium fluorescence; 100% = the carbachol control signal | Q8TDD5;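 active = activation above its plate's cutoff, the mean activation of the plate's test wells plus 3 SD, cut at about 12% in these data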
Target sequence (Q8TDD5 whole entry, looked up): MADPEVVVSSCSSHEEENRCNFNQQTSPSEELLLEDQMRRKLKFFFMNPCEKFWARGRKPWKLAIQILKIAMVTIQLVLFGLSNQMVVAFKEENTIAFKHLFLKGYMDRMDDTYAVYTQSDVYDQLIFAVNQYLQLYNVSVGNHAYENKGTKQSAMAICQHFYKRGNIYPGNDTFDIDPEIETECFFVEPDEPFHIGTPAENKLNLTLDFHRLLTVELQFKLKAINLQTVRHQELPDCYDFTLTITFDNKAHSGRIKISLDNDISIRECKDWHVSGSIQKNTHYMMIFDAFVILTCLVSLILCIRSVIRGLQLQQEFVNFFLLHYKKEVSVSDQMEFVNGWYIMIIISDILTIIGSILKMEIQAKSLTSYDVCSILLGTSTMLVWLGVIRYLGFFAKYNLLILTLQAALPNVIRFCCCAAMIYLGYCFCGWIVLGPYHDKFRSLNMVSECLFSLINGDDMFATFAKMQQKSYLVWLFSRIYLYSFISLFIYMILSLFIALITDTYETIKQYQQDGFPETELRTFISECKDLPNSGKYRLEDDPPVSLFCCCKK
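Test system – HEK293 line with stable expression of human TRPML3-YFP channel · Control set – carbachol 87 µM final as high control (100%), DMSO as low control (0%) · Signal – Fluo-8 calcium dye fluorescence, ex 470-495, em 515-575 nm · Incubation – 1-h 37 °C dye load, 5-s basal, 120-s post-compound reads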
TAAR1 ag: agonists of human TAAR1 | CHO RD-HGA16 TAAR1, Fluo-8 calcium fluorescence; vehicle wells 0%, saturating PEA agonist 100% | activation, % at 3 µM | 0.99% of 360,000 active | AID 624467 | Q96RJ0;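 active = activation above the mean activation of all test compounds in the run plus 3 SD, cut at about 38% in these data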
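Test system: RD-HGA16 (CHO) cells co-expressing Gα16 and hTAAR1 / Benchmarks: DMSO vehicle as 0%, PEA at EC100 as 100% / Repeats: no replicates (n 1) / Measure: % activation from peak over basal fluorescence ratio, DMSO-to-PEA scaled / Timing: 17-24 h plating, Fluo-8 75 min 37 °C, 30 min RT / Technique: kinetic Fluo-8 calcium fluorescence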
GPR7 antag: antagonists of human GPR7 (neuropeptides B/W receptor 1); 1.1% of 290,000 active; AID 1861; GPR7-expressing cells, fluorescence antagonist assay; inhibition, % at 4.4 µM; in the data active = inhibition above about 16%, passing the limit was not always enough;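 note: cells stimulated with the agonist NPW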
TRPN1 ag: agonists of zebrafish TRPN1 channel | HEK293 zebrafish TRPN1-YFP, Fluo-8 calcium fluorescence; 100% = response to 87 µM carbachol | activation, % at 3 µM | 0.18% of 220,000 active;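 active = activation above its plate's cutoff, the mean activation of test wells on that plate plus 3 SD, cut at about 19% in these data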
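Material – zebrafish TRPN1-YFP in HEK293 cells · Doses – 3 µM single point · Schedule – dye 1 h 37 °C plus 30 min RT · Signal – Fluo-8 calcium fluorescence, excitation 470-495 nm, emission 515-575 nm · Read-out – % activation versus carbachol response · Control set – carbachol high, DMSO low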
TAAR1 antag: antagonists of human TAAR1; AID 624466; inhibition, % at 3 µM; 1.5% of 360,000 active; CHO RD-HGA16 TAAR1, Fluo-8 calcium fluorescence, antagonist;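 active = inhibition above a per-plate cutoff, the mean inhibition of test compounds on that plate plus 3 SD, cut at about 49% in these data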
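Test system – hTAAR1-expressing CHO RD-HGA16 cells, Gα16-coupled · Also added – β-PEA at EC80 concentration, post-compound challenge · Compound – 3 µM, single point · Incubation – dye loading 75 min at 37 °C, then 30 min room temperature · Measured by – Fluo-8 intracellular calcium dye fluorescence, real-time kinetic reads · Benchmarks – vehicle and agonist controls · Replicates – singlicate, one well per test compound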
GPR7 antag conf: human GPR7 antagonism, confirmation assay; 52% of 2,400 active; GPR7-expressing cells, calcium fluorescence antagonist mode; inhibition, % at 4.4 µM; shares compounds with GPR7 antag; in the data active = inhibition above about 24%;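 note: stimulated with the GPR7 agonist NPW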
MCHR1 antagonist: MCHR1 (human) antagonism in GPR7 counter-screen. 62% of 2,400 active. MCHR1-expressing cells, fluorescence antagonist assay. shares compounds with GPR7 antag. inhibition, % at 4.4 µM; in the data active = inhibition above about 22%
Of the large screens only hits and unclear results are named; the others gave an inactive call (follow-up assays come after a bar, where shown).

CCc1ccc(S(=O)(=O)N2CCN(c3ncccn3)CC2)cc1	GPR7 antag 26 (no result: TRPML3 ag, TRPN1 ag) | GPR7 antag conf inactive | MCHR1 antagonist inactive
O=C(NCc1ccccc1)c1cc(=O)c2ccccc2o1	GPR7 antag 22 | GPR7 antag conf inactive | MCHR1 antagonist inactive
COC(=O)[C@@]1(Cc2ccccc2)[C@H]2c3cc(C(=O)N4CCCC4)n(Cc4ccsc4Br)c3C[C@H]2CN1C(=O)c1ccccc1	GPR7 antag 46 | GPR7 antag conf 37 | MCHR1 antagonist 26
COc1ccc(CNC(=O)c2ccc(N3CCC4(CC3)CC(c3ccc(Cl)cc3)=NO4)c(N)c2)cc1	none (no result: TRPML3 ag, TAAR1 ag, GPR7 antag, TRPN1 ag, TAAR1 antag)
CC(C)c1ccccc1OCC(O)CN1CCN(S(=O)(=O)c2ccc([N+](=O)[O-])cc2)CC1 (stereo not given)	GPR7 antag 47 (no result: TRPML3 ag, TRPN1 ag) | GPR7 antag conf 45 | MCHR1 antagonist 76
COc1ccc(CNC(=O)C2CCCN(S(=O)(=O)c3cnc[nH]3)C2)cc1 (stereo not given)	GPR7 antag 29 | GPR7 antag conf inactive | MCHR1 antagonist inactive
CC(C)n1c(-c2ccco2)csc1=Nc1cccnc1	GPR7 antag 30 | GPR7 antag conf 36 | MCHR1 antagonist 52
CC1=C(C(=O)Nc2cc(C(=O)N(C)Cc3ccccc3)ccc2C)SCCO1	none (no result: TRPML3 ag, TRPN1 ag)
CCC1(C)CC2(CCCN(CCC(O)(c3ccccc3)c3ccccc3)C2)CCO1 (stereo not given)	GPR7 antag 26 | GPR7 antag conf inactive | MCHR1 antagonist inactive
Cc1cccn2c(CN(C)CCC3CCCCO3)c(C(=O)N3CCCCC3)nc12 (stereo not given)	GPR7 antag 38 | GPR7 antag conf inactive | MCHR1 antagonist inactive
C=CCNC(=O)c1oc2ccc(S(=O)(=O)N3CCC4(CC3)OCCO4)cc2c1C	none (no result: TRPML3 ag, TRPN1 ag)
O=C(CN1C(=O)NC2(CCCC2)C1=O)N1CCN(S(=O)(=O)c2ccccc2[N+](=O)[O-])CC1	none (no result: TRPML3 ag, GPR7 antag, TRPN1 ag)
Cc1onc(-c2ccccc2)c1CNC(=O)Nc1ccc(C(F)(F)F)cc1	GPR7 antag 24 | GPR7 antag conf 28 | MCHR1 antagonist 52
NC(=O)C1CCN(c2cc(Cl)ccc2[N+](=O)[O-])CC1	GPR7 antag 26 | GPR7 antag conf inactive | MCHR1 antagonist inactive
O=C(CCCN1C(=O)/C(=C/c2cccs2)SC1=S)Nc1cccc(O)c1	none (no result: TRPML3 ag, TRPN1 ag)
COC(=O)c1ccc(OCCOc2ccccc2)cc1	none
CCc1ccc(/C=C2/Sc3ccccc3N(CC(=O)NCCCN3CCOCC3)C2=O)cc1	GPR7 antag 25 (no result: TRPML3 ag, TRPN1 ag) | GPR7 antag conf inactive | MCHR1 antagonist inactive
CSCCC(NS(=O)(=O)c1ccc2c(c1)OCCO2)C(=O)NCCc1ccccn1 (stereo not given)	none
COc1ccccc1CCn1cnc(-c2ccccc2F)c1CC(C)C	none (no result: LANA-H2A inh, TRPML3 ag, GPR7 antag, TRPN1 ag)
CCNC(=O)N(C)c1c(CC)nc2ccc(C(=O)Nc3cccc(OCC(=O)N(C)C)c3)cn12	none (no result: LANA-H2A inh, TRPML3 ag, GPR7 antag, TRPN1 ag)
CC(C)CNc1cccc2c1S(=O)(=O)N(Cc1cccc(F)c1)[C@@H](C)[C@H](c1ccccc1)O2	none (no result: LANA-H2A inh, TRPML3 ag, GPR7 antag, TRPN1 ag)
NC(N)=N/N=C/c1ccccc1Cl	none
COc1ccc(Br)cc1S(=O)(=O)N1CCCc2ccccc21	none (no result: TRPML3 ag, TRPN1 ag)
COc1ccc(Cl)cc1C=CC=Nc1ccccc1O	none (no result: LANA-H2A inh, TRPML3 ag, GPR7 antag, TRPN1 ag)
CCCCCCCCN1C(=O)[C@@H](CC(=O)N2CCCC2)C[C@@]2(C(=O)OC)C1=C[C@H](C(C)(C)C)O[C@@H]2C	none (no result: LANA-H2A inh, TRPML3 ag, GPR7 antag, TRPN1 ag)
CCc1ccc(NC(=O)C2(c3ccccc3)CC2(Cl)Cl)cc1 (stereo not given)	TAAR1 ag 55, GPR7 antag 29 | GPR7 antag conf 65 | MCHR1 antagonist 76
O=C1CCCN2N=C(SCC(=O)N3N=C(c4ccc(Br)cc4)CC3c3ccc(F)cc3)SC2=N1 (stereo not given)	GPR7 antag 22 | GPR7 antag conf inactive | MCHR1 antagonist inactive
COc1ccc(Cc2nc(-c3ccc(Br)cc3)no2)cc1	none
COc1ccc(-c2noc(Cc3ccc(Cl)cc3)n2)cc1OC	GPR7 antag 25 | GPR7 antag conf inactive | MCHR1 antagonist inactive
NC(=O)c1nsc(C(=O)N(c2cccc(F)c2)C(C(=O)NC2CCCC2)c2ccc(O)cc2)c1N (stereo not given)	none (no result: TRPML3 ag, TRPN1 ag)
C[C@@H]1ON(C)[C@H]2C[C@H]3c4[nH]c5c(-c6ccccc6)cccc5c4CCN3C(=O)[C@@H]12	none (no result: LANA-H2A inh, TRPML3 ag, GPR7 antag, TRPN1 ag)
O=S(=O)(NCc1cn2ccsc2n1)c1cccs1	GPR7 antag 27 | GPR7 antag conf inactive | MCHR1 antagonist inactive
CCCCCc1c(-c2ccccc2)ncn1CCc1ccccc1OC	none (no result: LANA-H2A inh, TRPML3 ag, GPR7 antag, TRPN1 ag)
COC(=O)CNC(=O)c1c(-c2ccccc2Cl)noc1C	GPR7 antag 23 | GPR7 antag conf inactive | MCHR1 antagonist inactive
CC(C)c1cccc(C(C)C)c1NC(=O)CNCc1ccccc1F	GPR7 antag 22 | GPR7 antag conf 30 | MCHR1 antagonist 32
CCOC(=O)C1(CCCc2ccccc2)CCN(C2CCSCC2)CC1	GPR7 antag 43 (no result: LANA-H2A inh) | GPR7 antag conf 50 | MCHR1 antagonist 33
